Measured values from different studies.
Target: Serine/threonine-protein kinase DCLK2 (DCLK2, Homo sapiens, UniProt Q8N568)
One construct used (Q8N568 1-766): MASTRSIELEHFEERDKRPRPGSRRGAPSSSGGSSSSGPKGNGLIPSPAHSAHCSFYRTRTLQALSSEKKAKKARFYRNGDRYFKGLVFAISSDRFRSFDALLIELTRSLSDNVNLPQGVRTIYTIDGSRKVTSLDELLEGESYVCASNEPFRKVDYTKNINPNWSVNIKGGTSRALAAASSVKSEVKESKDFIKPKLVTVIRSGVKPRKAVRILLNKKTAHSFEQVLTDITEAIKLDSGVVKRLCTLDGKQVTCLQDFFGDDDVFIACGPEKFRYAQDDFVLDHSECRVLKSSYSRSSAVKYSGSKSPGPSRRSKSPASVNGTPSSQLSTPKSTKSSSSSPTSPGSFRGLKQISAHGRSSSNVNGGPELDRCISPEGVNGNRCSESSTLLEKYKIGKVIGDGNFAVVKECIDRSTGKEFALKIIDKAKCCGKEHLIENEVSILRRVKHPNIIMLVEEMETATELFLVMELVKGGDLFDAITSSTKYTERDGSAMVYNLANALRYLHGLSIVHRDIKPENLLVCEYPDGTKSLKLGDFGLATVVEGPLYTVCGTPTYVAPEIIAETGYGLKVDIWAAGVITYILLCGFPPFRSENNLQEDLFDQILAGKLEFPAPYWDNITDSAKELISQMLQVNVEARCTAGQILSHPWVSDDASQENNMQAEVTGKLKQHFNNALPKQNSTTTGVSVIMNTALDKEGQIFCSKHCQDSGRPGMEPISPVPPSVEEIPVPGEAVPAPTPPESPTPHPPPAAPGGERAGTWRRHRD

CO[C@H]1CC[C@H](CNc2ccc(S(=O)(=O)NC(=O)c3ccc(N4CCN(CC5=C(c6ccc(Cl)cc6)CC(C)(C)CC5)CC4)cc3Oc3cnc4[nH]ccc4c3)cc2[N+](=O)[O-])CC1 — remaining binding (cell-free assay; competition with immobilised ligand; 1 µM): 100%
O=C(Nc1cnn(-c2csc(C(=O)NC3COC3)c2)c1)Nc1c(F)cccc1Cl — remaining activity (enzyme activity; inhibitor; 5 µM): 94.3%
COc1cc(Cl)c(C(=O)N[C@@H](CN[C@H]2CC[C@@H](N)CC2)Cc2ccc(C#N)cc2)cc1-c1ccc(CN[C@H](C)c2ccc(C)cc2)o1 — remaining activity (enzyme activity; inhibitor; 1 µM): 96%
COc1cc2ncnc(Nc3ccc(Oc4ccccc4)c(C)c3C)c2cc1OC — inhibition (enzyme activity; inhibitor; 1 µM): 3%
CNC(=O)c1cc(Oc2ccc(NC(=O)Nc3ccc(Cl)c(C(F)(F)F)c3)cc2)ccn1 — remaining signal (cell-free assay; 0.5 µM): 102%
N#Cc1ccc(Nc2ccc3[nH]c(=O)[nH]c3c2)c(Cl)c1 — remaining binding (cell-free assay; competition with immobilised ligand; 1 µM): 100%
N#CCCc1ccc2c(c1)-c1[nH]c3ccc([N+](=O)[O-])cc3c1CC(=O)N2 — remaining signal (cell-free assay; 0.5 µM): 104%
CN1CC(Oc2cnc(C#N)cc2-c2ccn3nc(NC(=O)C4CC4)cc3c2)C1 — inhibition (enzyme activity; inhibitor; 1 µM): -1%
Cc1cnc(NC2CCOCC2)nc1-n1cnc(C(=O)NC(CN)c2cc(F)cc(Cl)c2)c1 (centres unmarked) — remaining activity (enzyme activity; inhibitor; radiometric; 1 µM): 83%
Cc1nccc(COC(=O)N2C[C@@H]3[C@@H](CNC(=O)c4ccc5[nH]nnc5c4)[C@@H]3C2)n1 — remaining binding (cell-free assay; competition with immobilised ligand; 1 µM): 100%
Cc1ccc(NC(=O)c2ccc(C)c(C(F)(F)F)c2)cc1C#Cc1nn(C2CCC(O)CC2)c2ncnc(N)c12 (centres unmarked) — remaining signal (cell-free assay; 10 µM): 102%
CCN(CC)CCNC(=O)c1c(C)[nH]c(/C=C2\C(=O)Nc3ccc(F)cc32)c1C — inhibition (enzyme activity; inhibitor; 10 µM): 69%
CCN(CC)c1ccc(C2=NNC(=O)CC2C)cc1[N+](=O)[O-] (centres unmarked) — remaining activity (enzyme activity; inhibitor; 10 µM): 102%
Cn1cncc1C1=CN(c2ncnc3[nH]cnc23)CCS1 — inhibition (enzyme activity; inhibitor; radiometric; 2 µM): 14.2%
Cc1ccc(Nc2nccc(N(C)c3ccc4c(C)n(C)nc4c3)n2)cc1S(N)(=O)=O — inhibition (enzyme activity; inhibitor; 10 µM): -19%
CCCOc1ccc([C@H]2[C@H](C(=O)O)[C@@H](c3ccc4c(c3)OCO4)CN2CC(=O)Nc2c(CC)cccc2CC)cc1 — remaining binding (cell-free assay; competition with immobilised ligand; 1 µM): 77%
COc1cc2c(N3CCN(C(=O)Nc4ccc(OC(C)C)cc4)CC3)ncnc2cc1OCCCN1CCCCC1 — remaining signal (cell-free assay; 0.5 µM): 103%
Cc1noc([C@H]2C[C@@H](c3ccc(C(F)(F)F)cc3)CN(C(=O)N3CCS(=O)(=O)C3)C2)n1 — remaining binding (cell-free assay; competition with immobilised ligand; 1 µM): 100%
O=C1NC(=O)c2cc(Nc3ccc(F)cc3)c(Nc3ccc(F)cc3)cc21 — remaining signal (cell-free assay; 0.5 µM): 100%
COc1ccc2c(c1)O[C@H](c1ccc(OC)c(OC)c1)C[C@@H]2NC(=O)C1(c2ccc3c(c2)OC(F)(F)O3)CC1 — remaining binding (cell-free assay; competition with immobilised ligand; 1 µM): 98%
CCCOc1ccc(OC)c(F)c1C(=O)c1ccc(C(=O)N[C@@H]2CNC[C@H]2NC(=O)c2ccc3[nH]ncc3c2)cc1 — remaining activity (enzyme activity; inhibitor; 10 µM): 33%
CNC(=O)Nc1ccc2c(c1)CC[C@@]21OC(=O)N(CC(=O)N(Cc2ccc(F)cc2)[C@@H](C)C(F)(F)F)C1=O — remaining binding (cell-free assay; competition with immobilised ligand; 1 µM): 70%
CC(C)(C)c1nc2c(s1)c1nc(N)ncc1c1ccc(NS(=O)(=O)c3c(F)cccc3F)c(F)c12 — remaining activity (enzyme activity; inhibitor; radiometric; 1 µM): 90%
